Here are results for two substances from paper PMC10622838 (The Journal of Biological Chemistry, 2023).

One test relates to GPR114. Briefly: CRE-Luc assay, GPR114 overexpressed in HEK293T cells. In kind it is cell-based, human. The procedure, abridged:
(§1)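 HEK293T cells plated in DMEM + 10% FBS 24 h before polyethylenimine co-transfection with receptor in pcDNA3.1, rat insulin II promoter CRE-firefly luciferase, and phRLuc-N1 Renilla control. Cells were reseeded at 80,000/well 6 h later, serum-starved 4 h at 36 h, then given synthetic peptide in DMSO for 4 h. Firefly luminescence (Steady-Glo) was normalised to RLuc (3 μM coelenterazine h). Mean ± SD, ≥3 independent experiments.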

The subject of the next test is GPR64. As to the kind of experiment: CRE-Luc assay, GPR64 overexpressed in HEK293T cells. In kind it is cell-based, human. The procedure, abridged:
as §1

A further test has as its system EoL-1 cells. As to the kind of experiment: cAMP accumulation. In kind it is cell-based, human. Particulars: from combined Fig. 5F and Fig. 5H. For orientation: Cyclic AMP is a second messenger, typically raised through Gs and lowered through Gi signalling.
Test [1] deals with GPR114-A230M (CTF-only, compromised TA). Briefly: CRE-luciferase reporter assay, GPR114-A230M. The test is classed as cell-based, human. Particulars: HEK293T, thrombin 4 h, FLuc/RLuc ratio, Fig. 4C. A general note: Reporter assays use an easily measured gene product as a stand-in for the process of interest.
Another test has as its system PAR1-GPR56 fusion / G13. Briefly: G13 GTPγS binding kinetics, PAR1-GPR56 fusion Sf9 membranes. The test is classed as biochemical, human. Conditions: Fig. S1A. On the technique in general: Binding of GTPγS marks nucleotide exchange on a G protein.

Turning to TYFAVLM [P7 GPR114-AP], the “activation in CRE-Luc assay” value is “did not activate GPR114 nor GPR64” in the test with GPR114 (GPR114, Fig. 5H, as summarised in Discussion) and “did not activate GPR114 nor GPR64” with GPR64 (GPR64, Fig. 5H, as summarised in Discussion). Also, the “CRE-Luc activity (stimulation)” value with GPR114 (TA-compromised (ΔTA) 7TM version of GPR114, Fig. 5H) is reported as “did not stimulate cAMP production in any condition”; in the test on GPR114 (full length GPR114, Fig. 5H) it was “did not stimulate cAMP production in any condition”; with GPR64 (TA-compromised (ΔTA) 7TM version of GPR64, Fig. 5H), “did not stimulate cAMP production in any condition”; with GPR64 (full length GPR64, Fig. 5H), “did not stimulate cAMP production in any condition”. Further, the “target specificity of cAMP stimulation in EoL-1 cells (conclusion)” value with EoL-1 cells is reported as “promiscuously stimulates cAMP accumulation via a yet to be determined GPCR”.
On to Thrombin, for which, in test [1], the “thrombin-dependent CRE-luciferase activation” value is “not stimulated by thrombin”. The “thrombin-dependent activation of purified G13” value with PAR1-GPR56 fusion / G13 is listed as “strong thrombin-dependent activation of purified G13”.
